# Reference: ChEMBL document CHEMBL1145535, “Clonal diversity and resistance mechanisms in tetracycline-nonsusceptible Streptococcus pneumoniae isolates in Poland” (2007)
# Key:
# Type in all cases: functional
# [1] = test system: Streptococcus pneumoniae; assay: Antimicrobial susceptibility of tetracycline-resistant Streptococcus pneumoniae from respiratory tract disease patient assessed as percent susceptible isolates
# How it was run: (§1)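 MICs determined for all tetracycline-resistant isolates by broth microdilution per CLSI recommendations. Agents tested included tetracycline, doxycycline, penicillin G, erythromycin and chloramphenicol. FDA breakpoints were applied to categorize tigecycline results.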
# [2] = test system: Streptococcus pneumoniae; assay: Antimicrobial activity against Streptococcus pneumoniae ATCC 49619
# How it was run: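 MICs determined by broth microdilution as recommended by CLSI. Agents tested included tetracycline, doxycycline, penicillin G, erythromycin and chloramphenicol. Tigecycline results were interpreted against FDA breakpoints.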
# [3] = test system: Streptococcus pneumoniae; assay: Antimicrobial susceptibility of tetracycline-resistant Streptococcus pneumoniae from respiratory tract disease patient assessed as percent resistant isolates; how it was run: as §1
SMILES,Activity [1],MIC50 [2],MIC90 [2],Activity [3]
CO/N=C(\C(=O)N[C@@H]1C(=O)N2C(C(=O)O)=C(COC(C)=O)CS[C@H]12)c1csc(N)n1 [CEFOTAXIME],93.8%,0.015 µg/mL,1 µg/mL,2.1%
O=C(N[C@H](CO)[C@H](O)c1ccc([N+](=O)[O-])cc1)C(Cl)Cl [CHLORAMPHENICOL],70.7%,4 µg/mL,16 µg/mL,39.2%
CCC[C@@H]1C[C@@H](C(=O)N[C@@H]([C@H]2O[C@H](SC)[C@H](O)[C@@H](O)[C@H]2O)[C@H](C)Cl)N(C)C1 [CLINDAMYCIN],76.9%,≤ 0.03 µg/mL,> 4 µg/mL,23.1%
C[C@H]1c2cccc(O)c2C(=O)C2=C(O)[C@]3(O)C(=O)C(C(N)=O)=C(O)[C@@H](N(C)C)[C@@H]3[C@@H](O)[C@@H]21.O [DOXYCYCLINE],19.9%,4 µg/mL,8 µg/mL,25.2%
CC[C@H]1OC(=O)[C@H](C)[C@@H](O[C@H]2C[C@@](C)(OC)[C@@H](O)[C@H](C)O2)[C@H](C)[C@@H](O[C@@H]2O[C@H](C)C[C@H](N(C)C)[C@H]2O)[C@](C)(O)C[C@@H](C)C(=O)[C@H](C)[C@@H](O)[C@]1(C)O [ERYTHROMYCIN],72.4%,≤ 0.25 µg/mL,> 16 µg/mL,26.4%
C[C@H]1COc2c(N3CCN(C)CC3)c(F)cc3c(=O)c(C(=O)O)cn1c23.C[C@H]1COc2c(N3CCN(C)CC3)c(F)cc3c(=O)c(C(=O)O)cn1c23.O [LEVOFLOXACIN],98.8%,1 µg/mL,1 µg/mL,0.4%
CC(=O)NC[C@H]1CN(c2ccc(N3CCOCC3)c(F)c2)C(=O)O1 [LINEZOLID],100%,1 µg/mL,1 µg/mL,
C[C@@H](O)[C@H]1C(=O)N2C(C(=O)O)=C(S[C@@H]3CN[C@H](C(=O)N(C)C)C3)[C@H](C)[C@H]12 [MEROPENEM],86.8%,≤ 0.015 µg/mL,0.5 µg/mL,0.4%
CN(C)c1ccc(O)c2c1C[C@H]1C[C@H]3[C@H](N(C)C)C(O)=C(C(N)=O)C(=O)[C@@]3(O)C(O)=C1C2=O [MINOCYCLINE],24.4%,4 µg/mL,8 µg/mL,38.8%
CC1(C)S[C@@H]2[C@H](NC(=O)Cc3ccccc3)C(=O)N2[C@H]1C(=O)O [PENICILLIN G],74%,0.015 µg/mL,2 µg/mL,14.9%
CO[C@H]1/C=C/O[C@@]2(C)Oc3c(C)c(O)c4c(O)c(c(/C=N/N5CCN(C)CC5)c(O)c4c3C2=O)NC(=O)/C(C)=C\C=C\[C@H](C)[C@H](O)[C@@H](C)[C@@H](O)[C@@H](C)[C@H](OC(C)=O)[C@@H]1C [RIFAMPIN],98.8%,≤ 0.03 µg/mL,≤ 0.03 µg/mL,0.8%
CC[C@H]1OC(=O)[C@H](C)C(=O)[C@H](C)[C@@H](O[C@@H]2O[C@H](C)C[C@H](N(C)C)[C@H]2O)[C@](C)(OC)C[C@@H](C)C(=O)[C@H](C)[C@H]2N(CCCCn3cnc(-c4cccnc4)c3)C(=O)O[C@]12C [TELITHROMYCIN],98.8%,≤ 0.015 µg/mL,≤ 0.015 µg/mL,0.4%
CN(C)[C@@H]1C(O)=C(C(N)=O)C(=O)[C@@]2(O)C(O)=C3C(=O)c4c(O)cccc4[C@@](C)(O)[C@H]3C[C@@H]12 [TETRACYCLINE],,32 µg/mL,64 µg/mL,100%
CN(C)c1cc(NC(=O)CNC(C)(C)C)c(O)c2c1C[C@H]1C[C@H]3[C@H](N(C)C)C(O)=C(C(N)=O)C(=O)[C@@]3(O)C(O)=C1C2=O [TIGECYCLINE],100%,0.015 µg/mL,0.03 µg/mL,
COc1cc(Cc2cnc(N)nc2N)cc(OC)c1OC [TRIMETHOPRIM],30.2%,2 µg/mL,8 µg/mL,38.4%
CN[C@H](CC(C)C)C(=O)N[C@H]1C(=O)N[C@@H](CC(N)=O)C(=O)N[C@H]2C(=O)N[C@H]3C(=O)N[C@H](C(=O)N[C@H](C(=O)O)c4cc(O)cc(O)c4-c4cc3ccc4O)[C@H](O)c3ccc(c(Cl)c3)Oc3cc2cc(c3O[C@@H]2O[C@H](CO)[C@@H](O)[C@H](O)[C@H]2O[C@H]2C[C@](C)(N)[C@H](O)[C@H](C)O2)Oc2ccc(cc2Cl)[C@H]1O [VANCOMYCIN],100%,0.25 µg/mL,0.5 µg/mL,
